Reference: ChEMBL document CHEMBL1157620, “1-(Aryl)-6-[alkoxyalkyl]-3-azabicyclo[3.1.0]hexanes and 6-(aryl)-6-[alkoxyalkyl]-3-azabicyclo[3.1.0]hexanes: a new series of potent and selective triple reuptake inhibitors” (J Med Chem, 2010)

Tests used:
[1] = biological target: T1, Sodium-dependent serotonin transporter (Homo sapiens, UniProt P31645); assay: Inhibition of [3H]serotonin reuptake at human SERT expressed in LLCPK cells by scintillation proximity assay; type: cell-based
Procedure, shortened: (§1)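 Uptake-SPA on stably transfected LLCPK cells in HEPES buffer, pH 7.4. SERT: 25000 cells/well, 1.5 mg/mL beads, 35 nM [3H]serotonin. NET: 50000 cells/well, 1.5 mg/mL beads, 45 nM [3H]noradrenalin. DAT: 75000 cells/well, 2 mg/mL beads, 75 nM [3H]dopamine. Concentrations are those of the substrate addition. 1 h at room temperature; 4-parameter fit.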

[2] = Blood clearance in rat; type: ADME, organism-based
[3] = Ratio of drug level in brain to blood in rat; type: ADME, tissue-based; conditions: read-out: BBR
[4] = biological target: Sodium-dependent dopamine transporter (Rattus norvegicus, UniProt P23977); assay: Displacement of [N-methyl-3H]WIN-35428 from rat striatum DAT by filtration binding assay
Procedure, shortened: (§2)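 Native brain tissue filtration binding, run as for the recombinant transporters. SERT on rat or mouse cortex (20 and 7 μg protein/well respectively). NET on rat hippocampus (40 μg/well). DAT on rat striatum (20 μg/well).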

[5] = biological target: T2, Voltage-gated inwardly rectifying potassium channel KCNH2 (Homo sapiens, UniProt Q12809); assay: Displacement of [3H][…] from human ERG by scintillation proximity assay
Procedure, shortened: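 SPA-format [³H]dofetilide binding to hERG, with bound signal read on a plate imager. The value is reported as a binding pKi.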

[6] = Volume of distribution in rat; type: ADME, organism-based; conditions: in vivo
Liver microsomes [7] = assay: Intrinsic clearance in human liver microsomes assessed per gram of protein at 0.5 uM after 30 mins by HPLC-MS/MS analysis; type: ADME, Microsome; conditions: microsomes, 0.5 h, 0.5 µM
Procedure, shortened: (§3)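 Compound at 0.5 μM with rat or human liver microsomes (0.5 mg protein/mL), 50 mM phosphate, pH 7.4, 37 °C, started with NADPH. Sampled at 0-30 min, acetonitrile quench, HPLC-MS/MS. CLi from first-order elimination constant, scaled assuming 52.5 mg microsomal protein/g.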

[8] = biological target: T3, Sodium-dependent dopamine transporter (Homo sapiens, UniProt Q01959); assay: Displacement of [3H]WIN-35428 from human recombinant DAT expressed in BacMam virus-transduced cells by scintillation proximity assay; type: cell-based
[9] = biological target: Muscarinic acetylcholine receptor M4 (Homo sapiens, UniProt P08173); assay: Inhibition of muscarinic M4 receptor
[10] = Bioavailability in rat; type: ADME, organism-based; conditions: in vivo
[11] = biological target: T2, Voltage-gated inwardly rectifying potassium channel KCNH2; assay: Inhibition of human ERG assessed as blockade of channel current by electrophysiology assay
[12] = Half life in rat; type: ADME, organism-based; conditions: in vivo
[13] = biological target: 5-hydroxytryptamine receptor 2A (Homo sapiens, UniProt P28223); assay: Inhibition of 5HT2A receptor
Transporter = Transporter (Rattus norvegicus, UniProt Q63380); assay: Displacement of [N-methyl-3H]nisoxetine from rat hippocampus NET by filtration binding assay; type: tissue-based; procedure, shortened: as §2
[14] = biological target: Muscarinic acetylcholine receptor M5 (Homo sapiens, UniProt P08912); assay: Inhibition of muscarinic M5 receptor
Cytochrome P450 1A2 = biological target: T4, Cytochrome P450 1A2 (Homo sapiens, UniProt P05177); assay: Inhibition of human CYP1A2 by fluorescence assay; type: ADME
T4 sequence (P05177 whole entry): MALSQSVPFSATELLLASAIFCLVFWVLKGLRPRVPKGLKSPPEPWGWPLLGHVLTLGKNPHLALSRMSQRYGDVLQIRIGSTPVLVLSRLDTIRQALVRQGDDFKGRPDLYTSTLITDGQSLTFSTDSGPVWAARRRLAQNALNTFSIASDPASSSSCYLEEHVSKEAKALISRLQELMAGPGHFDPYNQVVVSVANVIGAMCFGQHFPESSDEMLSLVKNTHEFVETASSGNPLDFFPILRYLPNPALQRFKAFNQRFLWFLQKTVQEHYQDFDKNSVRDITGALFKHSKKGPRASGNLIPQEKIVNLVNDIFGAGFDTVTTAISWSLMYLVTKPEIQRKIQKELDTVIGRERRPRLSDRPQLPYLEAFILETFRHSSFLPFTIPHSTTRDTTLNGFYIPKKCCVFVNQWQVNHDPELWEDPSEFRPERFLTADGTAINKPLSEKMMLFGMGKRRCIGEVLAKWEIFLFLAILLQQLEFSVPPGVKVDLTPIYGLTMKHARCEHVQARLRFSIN
Procedure, shortened: (§4)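 Recombinant human P450 bactosomes (0.1 mg/mL) in 50 mM phosphate, pH 7.4. Test compound at 0.1-10 μM, preincubated 10 min at 37 °C with fluorogenic substrate: ethoxyresorufin 0.5 μM (1A2), FCA 50 μM (2C9), BMC 10 μM (2C19), MMC 10 μM (2D6).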

Cytochrome P450 2C9 = Cytochrome P450 2C9 (Homo sapiens, UniProt P11712); assay: Inhibition of human CYP2C9 by fluorescence assay; type: ADME; procedure, shortened: as §4
Liver microsomes [15] = assay: Intrinsic clearance in rat liver microsomes assessed per gram of protein at 0.5 uM after 30 mins by HPLC-MS/MS analysis; type: ADME, Microsome; conditions: microsomes, 0.5 h, 0.5 µM; procedure, shortened: as §3
[16] = biological target: Sodium-dependent serotonin transporter (Rattus norvegicus, UniProt P31652); assay: Displacement of [3H]citalopram from rat cortex SERT by filtration binding assay; procedure, shortened: as §2
[17] = biological target: Sodium-dependent serotonin transporter (Mus musculus, UniProt Q60857); assay: Displacement of [3H]citalopram from mouse cortex SERT by filtration binding assay; procedure, shortened: as §2
Cytochrome P450 2D6 = Cytochrome P450 2D6 (Homo sapiens, UniProt P10635); assay: Inhibition of human […] by fluorescence assay; type: ADME; procedure, shortened: as §4
[18] = biological target: T5, Sodium-dependent noradrenaline transporter (Homo sapiens, UniProt P23975); assay: Displacement of [3H]nisoxetine from human recombinant NET expressed in BacMam virus-transduced cells by scintillation proximity assay; type: cell-based
Procedure, shortened: (§5)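 BacMam-transduced membranes in SPA format. SERT: 1 mg/mL beads, 6 μg/mL membranes, 3 nM [3H]citalopram. NET: 2 mg/mL beads, 40 μg/mL membranes, 10 nM [3H]nisoxetine. Incubated overnight at room temperature; pKi from pIC50 by Cheng-Prusoff.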

Cytochrome P450 2C19 = Cytochrome P450 2C19 (Homo sapiens, UniProt P33261); assay: Inhibition of human CYP2C19 by fluorescence assay; type: ADME; procedure, shortened: as §4
[19] = biological target: T3, Sodium-dependent dopamine transporter; assay: Inhibition of [3H]dopamine reuptake at human DAT expressed in LLCPK cells by scintillation proximity assay; type: cell-based; procedure, shortened: as §1
Histamine H1 receptor = Histamine H1 receptor (Homo sapiens, UniProt P35367); assay: Inhibition of histamine H1 receptor
[20] = biological target: Alpha-1A adrenergic receptor (Homo sapiens, UniProt P35348); assay: Inhibition of adrenergic alpha1A receptor
[21] = biological target: T5, Sodium-dependent noradrenaline transporter; assay: Inhibition of [3H]noradrenalin reuptake at human NET expressed in LLCPK cells by scintillation proximity assay; type: cell-based; procedure, shortened: as §1
Cytochrome P450 3A4 = Cytochrome P450 3A4 (Homo sapiens, UniProt P08684); assay: Inhibition of human CYP3A4 by fluorescence assay
[22] = biological target: T1, Sodium-dependent serotonin transporter; assay: Displacement of [3H]citalopram from human recombinant SERT expressed in BacMam virus-transduced cells by scintillation proximity assay; type: cell-based; procedure, shortened: as §5
[23] = Fraction unbound in rat brain; type: ADME, tissue-based; conditions: brain
[24] = biological target: Muscarinic acetylcholine receptor M2 (Homo sapiens, UniProt P08172); assay: Inhibition of muscarinic M2 receptor
[25] = biological target: Muscarinic acetylcholine receptor M3 (Homo sapiens, UniProt P20309); assay: Inhibition of muscarinic M3 receptor
[26] = biological target: Muscarinic acetylcholine receptor M1 (Homo sapiens, UniProt P11229); assay: Inhibition of muscarinic M1 receptor

T5 sequence (P23975 whole entry): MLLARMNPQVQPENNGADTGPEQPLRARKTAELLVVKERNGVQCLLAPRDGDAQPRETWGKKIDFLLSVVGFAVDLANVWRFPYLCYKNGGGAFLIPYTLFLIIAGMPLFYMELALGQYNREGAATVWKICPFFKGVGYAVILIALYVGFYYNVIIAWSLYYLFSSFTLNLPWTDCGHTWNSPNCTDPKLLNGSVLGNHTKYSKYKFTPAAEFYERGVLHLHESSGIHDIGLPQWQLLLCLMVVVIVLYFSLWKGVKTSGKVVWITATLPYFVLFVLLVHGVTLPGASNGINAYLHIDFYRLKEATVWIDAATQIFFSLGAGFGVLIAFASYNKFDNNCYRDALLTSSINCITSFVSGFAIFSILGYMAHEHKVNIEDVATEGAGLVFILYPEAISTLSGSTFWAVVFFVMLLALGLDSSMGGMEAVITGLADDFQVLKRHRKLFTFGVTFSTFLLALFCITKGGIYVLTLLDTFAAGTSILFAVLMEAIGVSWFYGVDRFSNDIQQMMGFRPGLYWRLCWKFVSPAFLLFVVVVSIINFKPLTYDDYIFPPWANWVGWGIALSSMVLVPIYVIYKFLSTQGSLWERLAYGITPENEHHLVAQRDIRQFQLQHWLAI
T2 sequence (Q12809 whole entry): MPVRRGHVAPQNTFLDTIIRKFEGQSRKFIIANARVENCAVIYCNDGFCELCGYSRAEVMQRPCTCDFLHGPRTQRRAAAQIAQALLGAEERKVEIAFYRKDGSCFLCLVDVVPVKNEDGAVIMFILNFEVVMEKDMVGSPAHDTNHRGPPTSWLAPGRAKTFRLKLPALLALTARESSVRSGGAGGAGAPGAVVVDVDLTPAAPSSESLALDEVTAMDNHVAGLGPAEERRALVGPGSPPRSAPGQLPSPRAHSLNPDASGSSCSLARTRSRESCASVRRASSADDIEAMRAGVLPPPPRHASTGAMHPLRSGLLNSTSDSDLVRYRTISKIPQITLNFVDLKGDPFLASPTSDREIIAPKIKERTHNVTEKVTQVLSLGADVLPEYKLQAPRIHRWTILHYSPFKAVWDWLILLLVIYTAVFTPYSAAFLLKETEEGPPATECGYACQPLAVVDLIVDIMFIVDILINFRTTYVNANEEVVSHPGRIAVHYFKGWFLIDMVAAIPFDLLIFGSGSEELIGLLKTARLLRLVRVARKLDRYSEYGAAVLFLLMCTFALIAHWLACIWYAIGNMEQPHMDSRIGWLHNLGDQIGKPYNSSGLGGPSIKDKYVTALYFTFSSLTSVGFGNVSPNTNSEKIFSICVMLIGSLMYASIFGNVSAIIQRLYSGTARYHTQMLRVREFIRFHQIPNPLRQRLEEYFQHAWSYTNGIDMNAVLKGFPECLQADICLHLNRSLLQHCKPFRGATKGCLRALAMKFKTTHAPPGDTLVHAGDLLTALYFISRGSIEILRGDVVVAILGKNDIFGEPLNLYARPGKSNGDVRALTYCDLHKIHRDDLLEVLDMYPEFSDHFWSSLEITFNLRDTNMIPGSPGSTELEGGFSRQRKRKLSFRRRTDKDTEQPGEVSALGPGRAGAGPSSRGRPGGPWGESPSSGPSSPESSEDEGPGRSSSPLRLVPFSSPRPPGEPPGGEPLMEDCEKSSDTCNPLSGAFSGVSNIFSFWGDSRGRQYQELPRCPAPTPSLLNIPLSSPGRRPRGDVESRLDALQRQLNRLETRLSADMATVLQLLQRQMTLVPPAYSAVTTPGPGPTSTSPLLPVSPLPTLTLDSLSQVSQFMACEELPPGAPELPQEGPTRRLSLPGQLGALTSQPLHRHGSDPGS
T1 sequence (P31645 whole entry): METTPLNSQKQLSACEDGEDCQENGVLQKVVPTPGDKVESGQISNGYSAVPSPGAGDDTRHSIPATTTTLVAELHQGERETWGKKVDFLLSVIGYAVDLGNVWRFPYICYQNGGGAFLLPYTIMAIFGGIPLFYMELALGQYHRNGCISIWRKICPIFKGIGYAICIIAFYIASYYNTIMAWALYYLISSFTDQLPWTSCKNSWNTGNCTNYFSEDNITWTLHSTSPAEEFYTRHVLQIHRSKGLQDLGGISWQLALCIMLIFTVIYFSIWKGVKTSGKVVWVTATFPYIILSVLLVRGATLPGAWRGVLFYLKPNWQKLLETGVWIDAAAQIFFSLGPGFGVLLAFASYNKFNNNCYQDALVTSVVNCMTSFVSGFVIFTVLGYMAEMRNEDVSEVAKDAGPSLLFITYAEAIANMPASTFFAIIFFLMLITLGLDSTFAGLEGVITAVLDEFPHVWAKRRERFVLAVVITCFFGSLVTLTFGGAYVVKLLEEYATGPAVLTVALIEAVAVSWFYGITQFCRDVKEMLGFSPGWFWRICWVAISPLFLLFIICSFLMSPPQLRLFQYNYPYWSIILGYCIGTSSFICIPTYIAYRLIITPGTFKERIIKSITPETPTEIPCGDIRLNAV
T3 sequence (Q01959 whole entry): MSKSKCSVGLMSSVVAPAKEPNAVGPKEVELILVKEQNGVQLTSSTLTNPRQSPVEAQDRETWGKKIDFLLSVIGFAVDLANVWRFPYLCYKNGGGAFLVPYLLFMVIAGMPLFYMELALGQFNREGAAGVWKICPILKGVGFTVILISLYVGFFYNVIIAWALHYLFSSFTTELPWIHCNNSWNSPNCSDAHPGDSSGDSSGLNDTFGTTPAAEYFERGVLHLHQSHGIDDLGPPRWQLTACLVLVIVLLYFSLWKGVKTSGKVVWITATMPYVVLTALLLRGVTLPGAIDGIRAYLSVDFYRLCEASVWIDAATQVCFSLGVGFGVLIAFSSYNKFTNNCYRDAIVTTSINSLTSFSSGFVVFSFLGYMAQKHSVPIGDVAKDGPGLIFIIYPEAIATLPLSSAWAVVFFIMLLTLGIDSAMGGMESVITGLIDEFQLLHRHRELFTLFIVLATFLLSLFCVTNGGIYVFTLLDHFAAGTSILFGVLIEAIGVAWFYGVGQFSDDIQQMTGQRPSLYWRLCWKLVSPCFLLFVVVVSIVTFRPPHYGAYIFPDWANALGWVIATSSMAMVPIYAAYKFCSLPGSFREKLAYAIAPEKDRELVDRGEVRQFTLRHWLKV
Sodium-dependent dopamine transporter (Rattus norvegicus, UniProt P23977), sequence (P23977 whole entry): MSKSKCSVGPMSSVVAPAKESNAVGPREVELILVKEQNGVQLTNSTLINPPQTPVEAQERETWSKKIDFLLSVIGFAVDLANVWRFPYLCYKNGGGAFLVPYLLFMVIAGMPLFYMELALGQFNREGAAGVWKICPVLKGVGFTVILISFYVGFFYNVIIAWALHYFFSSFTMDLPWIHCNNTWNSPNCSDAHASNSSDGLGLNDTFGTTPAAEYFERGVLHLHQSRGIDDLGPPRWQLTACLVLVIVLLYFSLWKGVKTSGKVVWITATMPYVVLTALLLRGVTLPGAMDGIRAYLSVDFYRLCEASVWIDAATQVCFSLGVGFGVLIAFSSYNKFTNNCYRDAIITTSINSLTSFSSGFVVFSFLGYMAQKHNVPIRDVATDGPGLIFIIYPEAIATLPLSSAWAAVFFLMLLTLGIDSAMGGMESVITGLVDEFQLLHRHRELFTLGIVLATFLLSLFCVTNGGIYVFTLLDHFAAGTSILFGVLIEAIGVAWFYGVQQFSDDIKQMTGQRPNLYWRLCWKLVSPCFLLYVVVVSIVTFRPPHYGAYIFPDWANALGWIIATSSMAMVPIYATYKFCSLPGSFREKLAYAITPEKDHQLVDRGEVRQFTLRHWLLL
Muscarinic acetylcholine receptor M2, sequence (P08172 whole entry): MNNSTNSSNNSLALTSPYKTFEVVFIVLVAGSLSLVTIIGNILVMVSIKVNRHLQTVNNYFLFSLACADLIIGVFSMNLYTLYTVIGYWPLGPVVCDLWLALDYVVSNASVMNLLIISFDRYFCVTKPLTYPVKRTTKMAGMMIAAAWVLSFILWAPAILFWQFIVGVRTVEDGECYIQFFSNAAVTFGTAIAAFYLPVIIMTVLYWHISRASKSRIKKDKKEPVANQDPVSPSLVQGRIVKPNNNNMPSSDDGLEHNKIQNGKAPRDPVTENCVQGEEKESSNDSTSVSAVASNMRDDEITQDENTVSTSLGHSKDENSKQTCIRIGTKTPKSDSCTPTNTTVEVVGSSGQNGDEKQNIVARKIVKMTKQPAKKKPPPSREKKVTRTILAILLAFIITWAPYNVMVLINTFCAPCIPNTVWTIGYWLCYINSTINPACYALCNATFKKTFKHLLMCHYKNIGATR
Cytochrome P450 3A4, sequence (P08684 whole entry): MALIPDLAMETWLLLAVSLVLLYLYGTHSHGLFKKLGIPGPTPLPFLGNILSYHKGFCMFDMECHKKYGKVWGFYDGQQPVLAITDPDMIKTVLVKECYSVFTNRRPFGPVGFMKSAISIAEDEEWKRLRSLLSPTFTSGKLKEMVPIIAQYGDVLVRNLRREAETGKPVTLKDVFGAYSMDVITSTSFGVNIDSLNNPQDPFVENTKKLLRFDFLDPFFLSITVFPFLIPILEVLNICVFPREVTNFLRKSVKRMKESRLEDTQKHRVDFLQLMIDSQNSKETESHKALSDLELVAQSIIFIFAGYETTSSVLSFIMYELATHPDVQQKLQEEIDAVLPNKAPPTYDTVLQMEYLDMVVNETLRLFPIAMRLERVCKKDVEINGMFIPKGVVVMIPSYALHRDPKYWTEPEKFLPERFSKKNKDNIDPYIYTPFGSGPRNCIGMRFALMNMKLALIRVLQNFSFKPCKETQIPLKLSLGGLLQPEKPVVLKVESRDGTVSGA

CCOC[C@H]1[C@@H]2CNC[C@@]21c1ccc(Cl)c(Cl)c1
IC50 [1]: 0.00126 µM | clearance [2]: 1.08 L/h/kg | Kp [3]: 4.6 | Ki [4]: 0.0135 µM | Ki [5]: 12.6 µM | Vd [6]: 1.4 L/kg | CL (Liver microsomes [7]): 1.2 mL/min/g | Ki [8]: 0.00794 µM | Ki [9]: 0.251 µM | bioavailability [10]: 61% | IC50 [11]: 4.2 µM | half-life [12]: 1.2 h | Ki [13]: 0.158 µM | Ki (Transporter): 0.000135 µM | Ki [14]: 0.1 µM | IC50 (Cytochrome P450 1A2): > 9 µM | IC50 (Cytochrome P450 2C9): > 9 µM | CL (Liver microsomes [15]): 1.3 mL/min/g | Ki [16]: 0.000676 µM | Ki [17]: 0.000851 µM | IC50 (Cytochrome P450 2D6): 4 µM | Ki [18]: 0.000501 µM | IC50 (Cytochrome P450 2C19): > 9 µM | IC50 [19]: 0.00501 µM | Ki (Histamine H1 receptor): 1 µM | Ki [20]: 0.2 µM | IC50 [21]: 0.000158 µM | IC50 (Cytochrome P450 3A4): > 9 µM | Ki [22]: 0.000158 µM | fraction unbound [23]: 0.014 | Ki [24]: 0.2 µM | Ki [25]: 0.0631 µM | Ki [26]: 0.158 µM
